For data set [1], the system named is Pichia kudriavzevii. The data set can be described thus: Antifungal activity against Candida krusei ATCC 6258 after 18 to 24 hrs. The data set is classed as functional, organism-based.
The test system of data set [2] is Leishmania donovani. Put plainly: Antileishmanial activity against Leishmania donovani promastigotes by Alamar blue assay. It is filed as functional, organism-based. Background: Alamar Blue is a resazurin reagent that responds to reducing activity.
The subject of data set [3] is Candida albicans. Put plainly: Antifungal activity against Candida albicans ATCC 90028 after 18 to 24 hrs. The data set is classed as functional, organism-based.
The test system of data set [4] is Cryptococcus neoformans. Put plainly: Antifungal activity against Cryptococcus neoformans ATCC 90113 after 68 to 72 hrs. The data set is classed as functional, organism-based.
The subject of data set [5] is Nakaseomyces glabratus. The data set can be described thus: Antifungal activity against Candida glabrata ATCC 90030 after 18 to 24 hrs. The data set is classed as functional, organism-based.
Data set [6] deals with Plasmodium falciparum. The data set can be described thus: Antimalarial activity against chloroquine-sensitive Plasmodium falciparum D6. It is filed as functional, organism-based.
A short description of data set [7]: Selectivity index, Ratio of IC50 in Vero cells to IC50 in chloroquine-sensitive Plasmodium falciparum D6. It is filed as functional.
Data set [8] is described as follows: Selectivity index, Ratio of IC50 in Vero cells to IC50 in chloroquine-resistant Plasmodium falciparum W2. The data set is classed as functional.
Data set [9] deals with Plasmodium falciparum. Put plainly: Antimalarial activity against chloroquine-resistant Plasmodium falciparum W2. It is filed as functional, organism-based.
The test system of data set [10] is Plasmodium berghei. The data set can be described thus: Antimalarial activity as parasite elimination against Plasmodium berghei in mice (Mus musculus) at 100 mg/kg/day peroral dose over 4 days. It is filed as functional, organism-based. An outline of the steps: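 Mice, 6 per group, infected with drug-sensitive P. berghei; oral dosing on days 0–3 post infection (×4); vehicle-only and chloroquine 10 mg/kg/day×4 oral controls. Curative means no parasites and survival to day D+60; suppressive means negative parasitaemia to D+7.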

Data set [11] concerns Vero. Put plainly: Cytotoxicity against Vero cells upto 23.8 ng/ml by neutral red assay. The data set is classed as cell-based. Conditions: chlorocebus sabaeus, in the assay text read “23.8 µg/ml” for “23.8 ng/ml”. An outline of the steps:
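Vero monkey kidney fibroblasts (ATCC), neutral red uptake read-out; compounds tested up to a highest concentration of 23.8 µg/mL.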

For data set [12], the system named is Candida albicans. Put plainly: Antifungal activity against Candida albicans ATCC 90028 at 20 ug/mL after 18 to 24 hrs. The data set is classed as functional, organism-based.
The nature of data set [13]: Methemoglobin toxicity in human erythrocytes incubated with mouse liver microsomes assessed as MetHb formation at 20 ug/mL by biotransformation linked assay. Also noted: species or system Erythrocyte, Microsome. In short, it runs like this: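 Compound at 20 µg/mL co-incubated 1 h at 37 °C, shaking, with mouse liver microsomes (500 µg protein), human erythrocytes (50% hematocrit suspension), NADPH-regenerating system, KCl, in 100 mM potassium phosphate pH 7.4; cells pelleted, lysed in Triton X-100 phosphate buffer pH 7.8; MetHb relative to total Hb by Evelyn–Malloy spectrophotometry; % versus vehicle control.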

Converted amounts (≈) assume the structure as drawn. The source made the active and inactive calls.

Broadly, the IC50 is the concentration at which inhibition is half-maximal. Low values mean greater potency in that assay, high ones weaker potency in that assay. For orientation: IC90 means the point of the concentration-response curve where the effect stands at 90%. A lower IC90 goes with greater potency. By MFC is commonly meant the smallest concentration meeting the test's criterion for killing the fungus. A low value points to more potent killing. Usually MIC stands for the smallest concentration in the dilution series that meets the test's criterion for growth inhibition. Low readings indicate a more susceptible organism, high ones a less susceptible organism.

With `C[C@@H]1[C@H](O)[C@@H](C)/C=C/C=C/C=C/C=C/C=C/C=C/C=C/[C@H](O[C@@H]2O[C@H](C)[C@@H](O)[C@H](N)[C@@H]2O)C[C@@H]2O[C@](O)(C[C@@H](O)C[C@@H](O)[C@H](O)CC[C@@H](O)C[C@@H](O)CC(=O)O[C@H]1C)C[C@H](O)[C@H]2C(=O)O` [AMPHOTERICIN B], the IC50 was 0.6 µg/mL (≈ 0.649 µM) in [1], 0.25 µg/mL (≈ 0.271 µM) in [3], 0.75 µg/mL (≈ 0.812 µM) in data set [4] and 0.07 µg/mL (≈ 0.0758 µM) in [5]. Also, the 90% effect concentration (IC90) in data set [2] came out at 0.35 µg/mL (≈ 0.379 µM). Besides, the MFC in data set [4] is 1.5 µg/mL (≈ 1.62 µM); in data set [5] it was 0.625 µg/mL (≈ 0.676 µM). This molecule registered an MIC in data set [5] of 0.31 µg/mL (≈ 0.335 µM).
As to `C[C@@H]1CC[C@H]2[C@@H](C)C(=O)O[C@@H]3O[C@@]4(C)CC[C@@H]1[C@]32OO4` [ARTEMISININ], the IC50 in [6] amounted to 0.0152 µg/mL (≈ 0.0538 µM); in data set [9], 0.009 µg/mL (≈ 0.0319 µM). In addition, the Selectivity index in data set [7] is listed as 1565; in data set [8] it was 2644.
Take `COc1cc(NC(C)CCCN)c2ncccc2c1` (stereo not given) [PRIMAQUINE]: the outcome in [10], in [2] and in data set [12] was inactive. The figures for the Activity entry in data set [11] and in [13] were “Non-toxic” and 47.9%, respectively. The molecule also yielded an IC50 in [2] of 19.9 µg/mL (≈ 76.7 µM).
In data set [2], `N=C(N)c1ccc(OCCCCCOc2ccc(C(=N)N)cc2)cc1` [PENTAMIDINE] showed an IC50 of 1 µg/mL (≈ 2.94 µM) and an IC90 of 3.8 µg/mL (≈ 11.2 µM).

For the origin of these results see ChEMBL document CHEMBL1144547, “Synthesis, antimalarial, antileishmanial, antimicrobial, cytotoxicity, and methemoglobin (MetHB) formation activities of new 8-quinolinamines” (Bioorg Med Chem, 2007).
